Screening results deposited in PubChem BioAssay by several laboratories.
In the library only some 4.5% were active in any assay of this set; here they are far more common.
p97 ATPase inh: inhibitors of human p97 ATPase. P55072. recombinant p97 ATPase, Kinase-Glo ATP luminescence, 3 h. inhibition, % at 8 µM. 220,000 compounds, 0.42% hits. AID 1481; in the data active = inhibition above about 15%;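 note: 0% = DMSO vehicle and 100% = wells lacking enzyme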
Target sequence (P55072 whole entry, looked up): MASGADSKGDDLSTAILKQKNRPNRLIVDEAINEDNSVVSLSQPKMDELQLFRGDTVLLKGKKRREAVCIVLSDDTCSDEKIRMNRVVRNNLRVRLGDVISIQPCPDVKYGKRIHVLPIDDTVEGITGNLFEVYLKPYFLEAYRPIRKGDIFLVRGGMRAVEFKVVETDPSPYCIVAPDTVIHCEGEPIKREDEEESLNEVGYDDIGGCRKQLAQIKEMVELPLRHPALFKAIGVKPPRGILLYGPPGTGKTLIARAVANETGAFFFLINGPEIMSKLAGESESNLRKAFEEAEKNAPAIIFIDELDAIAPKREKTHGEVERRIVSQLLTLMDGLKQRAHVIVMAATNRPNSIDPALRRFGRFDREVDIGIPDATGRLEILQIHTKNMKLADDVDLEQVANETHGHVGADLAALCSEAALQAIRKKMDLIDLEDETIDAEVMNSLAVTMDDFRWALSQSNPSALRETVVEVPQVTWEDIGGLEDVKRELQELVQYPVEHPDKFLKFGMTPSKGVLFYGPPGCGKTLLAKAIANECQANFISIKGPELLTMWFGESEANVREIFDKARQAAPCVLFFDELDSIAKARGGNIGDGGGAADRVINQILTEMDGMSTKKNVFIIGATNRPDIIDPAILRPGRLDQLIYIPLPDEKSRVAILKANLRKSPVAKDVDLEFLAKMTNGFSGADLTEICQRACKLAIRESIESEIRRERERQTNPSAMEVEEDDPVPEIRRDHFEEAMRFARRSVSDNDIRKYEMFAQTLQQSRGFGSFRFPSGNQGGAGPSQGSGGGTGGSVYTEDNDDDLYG
PfM18AAP inh: PfM18AAP enzyme inhibition. inhibition, % at 7.35 µM. AID 1822. 290,000 compounds, 1.2% hits. recombinant PfM18AAP, H-Glu-NHMec fluorogenic cleavage;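 active = inhibition above the campaign mean inhibition over all tested compounds plus 3 SD, cut at about 28% in these data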;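 note: 0% = plate median of test compound wells and 100% = 2 mM ZnCl2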
CHOP UPR activ: apoptotic UPR (CHOP) activation | CHO-CHOP luciferase reporter, luminescence; percent of tunicamycin response over DMSO baseline | activation, % at 10 µM | 330,000 compounds, 0.34% hits;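 active = at 10 µM dose, activation of 40% or more, normalized to positive control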;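 note: 100% = tunicamycin at 10 µg/mL and 0% = DMSO alone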
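measured by = luciferase luminescence | assay system = CHO-CHOP cells, stable luciferase reporter of PERK-eIF2a-CHOP signalling | amount = 500 reporter cells seeded per well | timing = 6 h compound exposure at 37 °C after overnight seeding | controls = positive tunicamycin 10 µg/mL, negative DMSO alone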
UPR XBP1 act: activators of adaptive arm of unfolded protein response (XBP1); 330,000 compounds, 0.33% hits; activation, % at 20 µM; AID 463104; CHO-XBP1 luciferase reporter, IRE1-XBP1 UPR activation, luminescence; percent of tunicamycin response, DMSO as zero;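 active = versus positive control, 20 µM dose yields 30% or more activation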;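 note: 100% = tunicamycin at 10 µg/mL and 0% = DMSO only wells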
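Signal: luciferase luminescence; Assay system: CHO-XBP1 luciferase reporter cells; Amount: one thousand reporter cells per well; Dosing: 20 µM single concentration, DMSO 1%; Benchmarks: high control tunicamycin 10 µg/mL final, low control DMSO vehicle only; Schedule: 6 h compound exposure at 37 °C, 5% CO2; Evaluation: percent activation relative to tunicamycin reference.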
NS3 helicase inh: blocks Hepatitis C virus NS3 helicase unwinding; NS3 helicase DNA unwinding, Cy5 molecular beacon fluorescence; inhibition, % at 10.9 µM; 290,000 compounds, 0.56% hits; AID 1800;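 active = inhibition above the mean of all tested compounds plus 3 SD, set per campaign, cut at about 35% in these data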;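 note: 0% = DMSO wells and 100% = thioflavine S control wells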
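System: Hepatitis C virus NS3 helicase domain fragment enzyme | Reagent: Annealed dual-labelled DNA beacon duplex, ATP-started | Compound dosing: 10.9 µM single point, 0.8% DMSO | Incubation: 1 h reaction at 25 °C, ATP-initiated | Technique: Cy5 fluorescence | Evaluation: Percent inhibition from t60/t0 fluorescence ratio | Benchmarks: Low DMSO, high thioflavine S at 110 µM | Replication: Singlicate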
CHOP inh: inhibitors of CHOP induction in ER stress response | CHO-K1 CHOP-promoter luciferase, tunicamycin-induced, 15-18 h | 220,000 compounds, 3.8% hits | inhibition, % at 10 µM;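 active = compounds that reduced the stress-induced luciferase reporter signal by more than about 70% of percent inhibition, limit read from the data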;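 note: 0% = tunicamycin plus vehicle and 100% = wells without tunicamycin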
p97 confirm: human p97 ATPase inhibition, confirmation; inhibition, % at 8 µM; shares compounds with p97 ATPase inh; AID 1517; recombinant p97 ATPase, Kinase-Glo ATP luminescence; 760 compounds, 44% hits;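 active = percent inhibition of p97 ATPase above a set limit, the primary screen's mean plus 3 SD, cut at about 15% in these data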;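 note: 0% = DMSO wells and 100% = wells lacking p97 protein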
* hit, by the source's call; · = no result given; ! = repeats disagree.

SMILES | p97 ATPase inh | PfM18AAP inh | CHOP UPR activ | UPR XBP1 act | NS3 helicase inh | CHOP inh | others
CC(C)(C)OC(=O)c1c(N)n(Cc2ccco2)c2nc3ccccc3nc12 | 15.8* | 17.3 | 2.9 | -0.9 | 6.3 | 10.6 | p97 confirm=4.8
CC(C)c1ccc(N2C(=O)NC(=O)/C(=C/C=C/c3ccco3)C2=O)cc1 | 15.9* | 23.3 | · | · | 22.8 | 103.2* | p97 confirm=10.8
CN1C(=O)NC(=O)/C(=C/c2ccc([N+](=O)[O-])s2)C1=O | -0.1 | 12.4 | 26.9 | 3.6 | 16.5 | -60.8
CCN(CC)C(=O)c1ccc(N2C(=O)C3CC=C(Cl)CC3C2=O)cc1 (configuration not stated) | 15.5* | 2.5 | -0.3 | -2.3 | -3.3 | -19.3 | p97 confirm=4.8
Ic1ccccc1CNC1C2CCN(CC2)C1C(c1ccccc1)c1ccccc1 (configuration not stated) | · | · | · | · | · | 15.0
CCCC(=O)NC(Oc1ccc(C(C)=O)cc1)C(Cl)(Cl)Cl (configuration not stated) | -2.3 | -1.1 | -3.1 | -3.1 | 12.8 | 14.7
N[C@@H](Cn1cc(I)c(=O)[nH]c1=O)C(=O)O | · | · | · | · | · | -6.8
CC12NC(Cc3ccccc31)c1ccccc12 (configuration not stated) | · | · | · | · | · | -20.6
O=C1NC(=O)C(=C/C=C/c2coc3ccc(Br)cc3c2=O)C(=O)N1 | -0.8 | 11.9 | 1.1 | -4.6 | 48.0* | -1.3
Oc1ccc2c3c1O[C@H]1c4oc5ccccc5c4C[C@@]4(O)C(C2)N(CC2CC2)CCC314 (some centres not stated) | · | · | · | · | · | -22.8
COC[C@H]1OC(=O)c2coc3c2[C@@]1(C)C1=C(C3=O)C2CCC(=O)[C@@]2(C)C[C@H]1OC(C)=O (some centres not stated) | · | · | · | · | · | -10.8
Cc1cc(C)cc(-n2c(O)c(C=Nc3ccc(N4CCOCC4)cc3)c(=O)[nH]c2=S)c1 | 0.9 | 11.3 | -1.8 | 2.8 | 15.3 | 32.2
COc1ccc(N=Cc2c(O)n(Cc3cccs3)c(=O)[nH]c2=O)cc1 | -4.0 | 10.3 | 1.4 | 2.8 | -1.0 | 81.4*
Cc1cccc(CN2CCN(Cc3ccc(Cl)cc3)CC2)c1 | -6.7 | -0.2 | -2.7 | -3.4 | 2.5 | -11.1
COCCCn1c(N)c(C(=O)NCc2ccco2)c2nc3ccccc3nc21 | 36.6* | 24.7 | 1.7 | -5.6 | 15.9 | -69.7 | p97 confirm=19.4*
Cc1[nH]n(-c2ccccc2)c(=O)c1C(c1ccc([N+](=O)[O-])cc1)c1c(C)[nH]n(-c2ccccc2)c1=O | 39.9* | 11.8 | -1.1 | -4.7 | 16.7 | 15.1 | p97 confirm=7.6
CC(C)(C)P(=O)(NCc1ccccc1)c1ccccc1 (configuration not stated) | 16.3* | -1.6 | 0.3 | 1.9 | -13.1 | 9.7 | p97 confirm=2.6
CCCCCn1c(=O)c(C(=O)Nc2ccccc2)c(O)c2ccccc21 | · | 2.5 | 3.2 | -1.7 | 5.6 | ·
CC(N)Cc1c[nH]c2c1ccc1ccccc12 (configuration not stated) | · | 30.3* | 1.0 | -1.5 | -18.6 | ·
c1ccc2c(CN3CCCCCC3)c[nH]c2c1 | 4.7 | -3.9 | 7.5 | 12.0 | -9.6 | -23.1
COc1cccc(/C=C2\N=C(c3cncc(Br)c3)OC2=O)c1 | -2.9 | 0.1 | 0.6 | 0.5 | 26.5 | 85.2*
Cn1c(O)c(C=NC2CC3CCC2(C)C3(C)C)c(=O)[nH]c1=O (configuration not stated) | 2.0 | -7.5 | 2.3 | -0.1 | 5.7 | 14.6
O=[N+]([O-])c1ccc(C2[C@H]3C(c4ccccc4)=NC4(CCCCC4)N23)cc1 (some centres not stated) | 3.8 | -1.2 | -0.7 | -0.1 | 3.0 | 10.0
COCCCn1c(N)c(C(=O)OC(C)COC)c2nc3ccccc3nc21 (configuration not stated) | 15.3* | 17.0 | -1.7 | 4.2 | 3.1 | -8.9 | p97 confirm=5.5
Cc1ccc(N=Cc2c(O)n(-c3ccc(C)cc3)c(=O)[nH]c2=O)cc1 | · | · | 5.2 | 2.6 | · | ·
SMILES | p97 ATPase inh | PfM18AAP inh | CHOP UPR activ | UPR XBP1 act | NS3 helicase inh | CHOP inh | others
CCCCCn1c(=O)c(C(=O)Nc2cccc(C)n2)c(O)c2ccccc21 | · | -1.2 | 8.6 | 0.7 | 2.1 | ·
Cc1cc2c(C(C)C)c(O)c(O)c(C=O)c2c(O)c1-c1c(C)cc2c(C(C)C)c(O)c(O)c(C=O)c2c1O | 20.6*! | 31.8* | · | · | 36.8* | 109.4* | p97 confirm=77.2*
CS(=O)(=O)NNP(=O)(NNS(C)(=O)=O)NC(=O)c1ccccc1 | 7.8 | 5.3 | 0.0 | -1.7 | 5.3 | -15.9
N#CC(=Cc1ccc(O)c(O)c1)C(N)=S | · | · | · | · | · | -1.7
Cc1cc(/C=C2\C(=O)NC(=O)N(c3ccccc3F)C2=O)c(C)n1-c1cc(C(=O)O)cc(C(=O)O)c1 | · | 30.1* | -1.2 | -3.9 | 26.8 | ·
N[C@@H](Cn1ccc(=O)[nH]c1=O)C(=O)O | · | · | · | · | · | -12.3
CCOC(=O)Cc1csc(NC(=O)c2c(O)c3ccccc3n(CCC(C)C)c2=O)n1 | 3.0 | -15.9 | 12.0 | -1.7 | 2.9 | 89.4*
C[n+]1ccc(-c2ccncc2)cc1 | 4.0 | -10.1 | 1.7 | -3.1 | -1.6 | 5.0
COc1ccc(CCNC(=O)c2c(N)n(CCN3CCOCC3)c3nc4ccccc4nc23)cc1 | -5.5 | -6.1 | 3.3 | 1.2 | -4.8 | 75.7*
CCC(=Nc1cc(OC)ccc1OC)c1c(O)[nH]c(=O)[nH]c1=O | 4.6 | 28.9* | -2.4 | 2.4 | 14.7 | 7.3
Nc1c(C(=O)NCCN2CCOCC2)c2nc3ccccc3nc2n1Cc1ccccc1 | 34.8* | 27.7 | 0.0 | -5.1 | -0.8 | 34.1 | p97 confirm=-0.5
O=c1cc(C(F)(F)F)c2cc3c4c(c2o1)CCCN4CCC3 | -6.0 | -4.1 | -0.3 | -1.3 | 10.4 | 93.1*
CC[C@H](C)[C@@H]1O[C@@]2(C=CC1C)CC1C[C@@H](CC=C(C)C(O[C@H]3CC(OC)C(O[C@H]4CC(OC)C(O)C(C)O4)C(C)O3)C(C)C=CC=C3CO[C@@H]4C(O)C(C)=C[C@@H](C(=O)O1)[C@]34O)O2 (some centres not stated) | · | · | 35.9 | 50.1* | · | ·
CCN(CC)C(=O)c1ccc(NC(=O)c2ccc(N3CCCC3=O)cc2)cc1 | · | · | 0.6 | -0.5 | · | ·
C=CCNC(=O)c1c(N)n(Cc2ccco2)c2nc3ccccc3nc12 | -4.8 | 9.5 | -0.4 | -2.8 | 10.4 | 76.9*
